Source: ChEMBL document CHEMBL1128200, “(R)-(+)-N-[3-[5-[(4-fluorophenyl)methyl]-2-thienyl]-1-methyl- 2-propynyl]-N-hydroxyurea (ABT-761), a second-generation 5-lipoxygenase inhibitor” (J Med Chem, 1995)

Columns and labels:
Rattus norvegicus = assay: Compound was evaluated in vivo for the rat anaphylaxis leukotriene formation at an oral dose of 30 umol/kg; assay type: functional
Summary of the method: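 Male Sprague-Dawley rats passively sensitized ip with rabbit anti-BSA antiserum; 3 h later challenged ip with 4 mg BSA in PBS. Drug given by oral gavage 1 h before challenge; killed 15 min post-challenge, peritoneal fluid collected, methanol-extracted, LTE4 measured by EIA. 8 rats/group; percent inhibition versus control group mean.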

[1] = target: T1, Polyunsaturated fatty acid 5-lipoxygenase (Homo sapiens, UniProt P09917); assay: (§1) 5-lipoxygenase Inhibitory activity was measured by enzyme immunoassay using human whole blood stimulated with calcium ionophore (A23187) and LTB4 (leukotriene B4); assay type: tissue-based
T1 sequence (P09917 whole entry): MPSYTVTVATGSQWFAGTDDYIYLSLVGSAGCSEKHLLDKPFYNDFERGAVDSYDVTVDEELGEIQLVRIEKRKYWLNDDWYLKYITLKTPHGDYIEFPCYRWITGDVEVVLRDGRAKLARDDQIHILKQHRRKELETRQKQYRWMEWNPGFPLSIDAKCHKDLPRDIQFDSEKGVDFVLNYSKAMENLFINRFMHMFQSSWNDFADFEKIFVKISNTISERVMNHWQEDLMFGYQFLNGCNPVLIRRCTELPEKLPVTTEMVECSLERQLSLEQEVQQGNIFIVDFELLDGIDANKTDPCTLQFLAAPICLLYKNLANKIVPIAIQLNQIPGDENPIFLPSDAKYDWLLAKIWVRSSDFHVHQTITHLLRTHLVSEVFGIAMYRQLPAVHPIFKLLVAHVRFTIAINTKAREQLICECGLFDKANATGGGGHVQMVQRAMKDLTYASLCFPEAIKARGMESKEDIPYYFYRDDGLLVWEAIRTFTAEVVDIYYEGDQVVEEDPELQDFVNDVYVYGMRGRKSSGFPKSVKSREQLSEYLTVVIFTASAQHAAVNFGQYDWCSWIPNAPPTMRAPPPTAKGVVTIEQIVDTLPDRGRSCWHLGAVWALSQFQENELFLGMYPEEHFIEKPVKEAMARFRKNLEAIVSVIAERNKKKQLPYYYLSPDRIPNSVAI
Summary of the method: (§2)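 Heparinized human blood (20 USP units/mL) preincubated with drug or vehicle 15 min at 37 °C, then stimulated with calcium ionophore A23187; LTB4 in extracts quantified by EIA. IC50 estimated by linear regression; means of at least duplicate, mostly triplicate determinations.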

Monkey = conditions: Cercopithecidae; Liver
[2] = Oral bioavailability in rat; assay type: ADME, organism-based; conditions: in vivo
[3] = Oral bioavailability was determined in guinea pig; assay type: ADME, organism-based, Cavia porcellus; conditions: in vivo
[4] = Oral bioavailability was determined in dog; assay type: ADME, organism-based, Canis lupus familiaris; conditions: in vivo
[5] = Oral bioavailability was determined in mouse; assay type: ADME, organism-based; conditions: in vivo
[6] = Oral bioavailability was determined in cynomolgus monkey; assay type: ADME, organism-based, Macaca fascicularis; conditions: in vivo
[7] = target: T2, Polyunsaturated fatty acid 5-lipoxygenase (Homo sapiens) (UniProt P09917); assay: as §1; assay type: tissue-based; conditions: concentration not given here; summary of the method: as §2
T2 sequence (whole entry): T1 sequence (P09917 whole entry)

Row | SMILES | ED50 (Rattus norvegicus) [mg/kg] | IC50 [1] [µM] | GT rate (Monkey) | other results
1 | C[C@@H](C#Cc1ccc(Cc2ccc(F)cc2)s1)N(O)C(N)=O | 2.1 | 0.2 | – | –
2 | CC(c1cc2ccccc2s1)N(O)C(N)=O (configuration not stated) [ZILEUTON] | 4.4 | – | 0.12 | –
3 | C[C@H](C#Cc1ccc(Cc2ccc(F)cc2)s1)N(O)C(N)=O [ATRELEUTON] | 2.8 | – | – | bioavailability [2]: 60%; bioavailability [3]: 90%; bioavailability [4]: 95%; bioavailability [5]: 100%; bioavailability [6]: 90%
4 | NC(=O)N(O)CC#Cc1ccc(Oc2ccc(F)cc2)o1 | – | 0.06 | 0.03 | inhibition in vivo at 30 µmol/kg (Rattus norvegicus): 70%
5 | NC(=O)N(O)CC#Cc1ccc(Cc2ccc(F)cc2)s1 | – | 0.07 | 0.05 | inhibition in vivo at 30 µmol/kg (Rattus norvegicus): 78%
6 | C[C@H](C#Cc1ccc(Oc2ccc(F)cc2)o1)N(O)C(N)=O | 1.4 | 0.08 | 0.01 | –
7 | CC(/C=C\c1ccc(Oc2ccc(F)cc2)o1)N(O)C(N)=O (configuration not stated) | – | – | 2.4 | –
8 | CC(/C=C/c1ccc(Oc2ccc(F)cc2)o1)N(O)C(N)=O (configuration not stated) | – | – | 0.07 | –
9 | C[C@@H](C#Cc1ccc(Oc2ccc(F)cc2)o1)N(O)C(N)=O | 1.5 | 0.05 | 0.05 | –
10 | CC(c1ccc(Oc2ccc(F)cc2)o1)N(O)C(N)=O (configuration not stated) | – | – | 0.31 | inhibition in vivo at 30 µmol/kg (Rattus norvegicus): 0%; inhibition [7]: 58%
11 | CC(C#Cc1ccc(Cc2ccc(F)cc2)s1)N(O)C(N)=O (configuration not stated) | 5.6 | 0.2 | – | –
12 | CC(C#Cc1ccc(Oc2ccc(F)cc2)o1)N(O)C(N)=O (configuration not stated) | 1.2 | 0.08 | 0.02 | –
